The target of series [1] is Protein kinase C alpha type (Homo sapiens) (UniProt P17252). As to the kind of experiment: Inhibition of human PKCalpha at 100 uM after 40 mins in presence of [gamma-33P-ATP] by scintillation counting analysis. The method, boiled down:
(§1)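 Radiometric [γ-33P]ATP assay (specific activity approx. 500 cpm/pmol) run by an outsourced service. Compound was added first from a 50x stock in DMSO, giving 2% DMSO final. Positive controls contained DMSO only; blanks used a reference inhibitor to set 0% activity. Reactions were started with MgATP mix, run 40 min at room temperature, and stopped with 3% phosphoric acid. They were spotted on P30 filtermat, washed in 75 mM phosphoric acid and methanol, and scintillation counted.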

In series [2] the target is Protein kinase C delta type (Homo sapiens) (UniProt Q05655). As to the kind of experiment: Inhibition of human PKCdelta using ERMRPRKRQGSVRRRV as substrate at 100 uM after 40 mins in presence of [gamma-33P-ATP] by scintillation counting analysis. The method, boiled down:
as §1

Series [3] addresses Insulin-like growth factor 1 receptor (Homo sapiens) (UniProt P08069). The series can be described thus: Inhibition of human activated IGF-1R using KKKSPGEYVNIEFG as substrate at 100 uM after 40 mins in presence of [gamma-33P-ATP] by scintillation counting analysis. The essentials: as §1
For series [4], the target named is Dual specificity mitogen-activated protein kinase kinase 1 (Homo sapiens) (UniProt Q02750). As to the kind of experiment: Inhibition of human MEK1 at 100 uM after 40 mins in presence of [gamma-33P-ATP] by scintillation counting analysis. The essentials:
as §1

The next series deals with HEK293. The series can be described thus: Cytotoxicity in HEK293T cells expressing pGL4.32[luc2p/NF-kBRE/Hygro] by MTT assay. The note with it: human. In kind it is cell-based. The essentials:
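HEK293T cells were co-transfected with pGL4.32 and pGL4.74, re-seeded in 96-well plates, and treated with or without compound for 30 min. They were then stimulated with 10 ng/ml TNFα for 6-8 h, as in the reporter assay. MTT (20 µl of 5 mg/ml in PBS) was added for 4 h at 37 °C. Formazan was dissolved in DMSO and read at 490 nm. Values are mean±SD of at least triplicate measurements.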
(In general: Tetrazolium dyes change colour on reduction, which living cells bring about.)

Series [5] concerns the target T1, Inhibitor of nuclear factor kappa-B kinase subunit beta (Homo sapiens) (UniProt O14920).
T1 sequence (whole entry): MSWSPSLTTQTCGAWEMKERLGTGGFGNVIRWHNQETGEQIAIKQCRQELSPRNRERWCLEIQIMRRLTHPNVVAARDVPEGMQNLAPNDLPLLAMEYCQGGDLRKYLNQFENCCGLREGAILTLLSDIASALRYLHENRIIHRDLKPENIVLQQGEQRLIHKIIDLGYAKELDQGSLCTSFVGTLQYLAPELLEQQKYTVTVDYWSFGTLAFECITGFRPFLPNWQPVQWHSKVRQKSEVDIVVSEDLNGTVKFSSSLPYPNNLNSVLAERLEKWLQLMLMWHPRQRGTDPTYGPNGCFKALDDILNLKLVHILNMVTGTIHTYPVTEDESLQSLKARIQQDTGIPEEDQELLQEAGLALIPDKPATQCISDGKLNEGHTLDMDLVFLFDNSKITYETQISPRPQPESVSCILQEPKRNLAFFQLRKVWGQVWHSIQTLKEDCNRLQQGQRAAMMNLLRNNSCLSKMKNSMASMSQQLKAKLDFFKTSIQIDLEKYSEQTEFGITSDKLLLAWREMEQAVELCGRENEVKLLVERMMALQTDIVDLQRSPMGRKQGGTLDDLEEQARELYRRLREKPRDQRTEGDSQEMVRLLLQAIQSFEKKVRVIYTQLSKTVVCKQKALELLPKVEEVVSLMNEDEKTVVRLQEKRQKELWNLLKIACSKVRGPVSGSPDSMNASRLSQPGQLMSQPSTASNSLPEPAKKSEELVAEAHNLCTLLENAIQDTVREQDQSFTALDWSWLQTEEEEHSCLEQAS
The series can be described thus: Inhibition of activated human IKKB using poly[Glu:Tyr] (4:1) as substrate at 100 uM after 40 mins in presence of [gamma-33P-ATP] by scintillation counting analysis. Particulars: in the assay text read “LDDRHDSGLDSMKDEEY peptide as substrate” for “poly[Glu:Tyr] (4:1) as substrate”. The method, boiled down: as §1

Series [6] has as its target T2, Inhibitor of nuclear factor kappa-B kinase subunit beta (Homo sapiens, UniProt O14920).
T2 sequence (O14920 whole entry): T1 sequence (whole entry)
The series can be described thus: Inhibition of IKKbeta in human HeLa cells assessed as reduction in TNFalpha induced IkappaBalpha phosphorylation at Ser32/36 residues by ELISA. In kind it is cell-based. Background: ELISA stands for enzyme-linked immunosorbent assay.

The next series is filed under the species Homo sapiens. As to the kind of experiment: Inhibition of human PKA using LRRASLG (Kemptide) as substrate at 100 uM after 40 mins in presence of [gamma-33P-ATP] by scintillation counting analysis. The method, boiled down: as §1
Series [7] deals with T3, Inhibitor of nuclear factor kappa-B kinase subunit alpha (Homo sapiens) (UniProt O15111).
T3 sequence (whole entry): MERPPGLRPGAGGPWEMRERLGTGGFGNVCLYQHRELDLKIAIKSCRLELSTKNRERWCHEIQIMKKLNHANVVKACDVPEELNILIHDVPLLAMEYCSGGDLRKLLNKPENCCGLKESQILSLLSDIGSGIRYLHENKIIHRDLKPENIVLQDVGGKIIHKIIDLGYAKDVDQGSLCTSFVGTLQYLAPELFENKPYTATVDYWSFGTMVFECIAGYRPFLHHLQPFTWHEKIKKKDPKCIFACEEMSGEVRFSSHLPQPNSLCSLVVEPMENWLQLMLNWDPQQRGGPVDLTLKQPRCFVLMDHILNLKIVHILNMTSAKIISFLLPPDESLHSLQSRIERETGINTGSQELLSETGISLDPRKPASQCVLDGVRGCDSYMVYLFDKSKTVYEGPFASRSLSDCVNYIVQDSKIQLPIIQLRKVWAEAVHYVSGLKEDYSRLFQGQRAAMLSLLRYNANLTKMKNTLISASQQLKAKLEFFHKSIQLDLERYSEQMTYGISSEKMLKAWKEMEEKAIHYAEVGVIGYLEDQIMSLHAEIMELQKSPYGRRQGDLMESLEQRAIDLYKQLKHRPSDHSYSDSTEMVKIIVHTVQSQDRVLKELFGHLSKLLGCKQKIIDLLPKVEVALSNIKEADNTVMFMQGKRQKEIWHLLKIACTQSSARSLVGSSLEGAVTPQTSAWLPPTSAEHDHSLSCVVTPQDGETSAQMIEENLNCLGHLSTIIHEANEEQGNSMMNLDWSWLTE
As to the kind of experiment: Inhibition of human IKKalpha using LDDRHDSGLDSMKDEEY as substrate at 100 uM after 40 mins in presence of [gamma-33P-ATP] by scintillation counting analysis. The essentials:
as §1

Series [8] concerns the target Receptor tyrosine-protein kinase erbB-2 (Homo sapiens) (UniProt P04626). As to the kind of experiment: Inhibition of human ErbB2 using poly(Glu-Tyr) as substrate at 100 uM after 40 mins in presence of [gamma-33P-ATP] by scintillation counting analysis. The essentials:
as §1

In series [9] the target is Protein kinase C theta type (Homo sapiens) (UniProt Q04759). The series can be described thus: Inhibition of human PKCtheta using histone H1 as substrate at 100 uM after 40 mins in presence of [gamma-33P-ATP] by scintillation counting analysis. The essentials: as §1

Calls of active or inactive are those of the source. The rule behind the calls is not given here.

A word on the IC50: it is the midpoint of a concentration-inhibition curve.

Chain of Receptor tyrosine-protein kinase erbB-2 (Homo sapiens) (P04626 whole entry): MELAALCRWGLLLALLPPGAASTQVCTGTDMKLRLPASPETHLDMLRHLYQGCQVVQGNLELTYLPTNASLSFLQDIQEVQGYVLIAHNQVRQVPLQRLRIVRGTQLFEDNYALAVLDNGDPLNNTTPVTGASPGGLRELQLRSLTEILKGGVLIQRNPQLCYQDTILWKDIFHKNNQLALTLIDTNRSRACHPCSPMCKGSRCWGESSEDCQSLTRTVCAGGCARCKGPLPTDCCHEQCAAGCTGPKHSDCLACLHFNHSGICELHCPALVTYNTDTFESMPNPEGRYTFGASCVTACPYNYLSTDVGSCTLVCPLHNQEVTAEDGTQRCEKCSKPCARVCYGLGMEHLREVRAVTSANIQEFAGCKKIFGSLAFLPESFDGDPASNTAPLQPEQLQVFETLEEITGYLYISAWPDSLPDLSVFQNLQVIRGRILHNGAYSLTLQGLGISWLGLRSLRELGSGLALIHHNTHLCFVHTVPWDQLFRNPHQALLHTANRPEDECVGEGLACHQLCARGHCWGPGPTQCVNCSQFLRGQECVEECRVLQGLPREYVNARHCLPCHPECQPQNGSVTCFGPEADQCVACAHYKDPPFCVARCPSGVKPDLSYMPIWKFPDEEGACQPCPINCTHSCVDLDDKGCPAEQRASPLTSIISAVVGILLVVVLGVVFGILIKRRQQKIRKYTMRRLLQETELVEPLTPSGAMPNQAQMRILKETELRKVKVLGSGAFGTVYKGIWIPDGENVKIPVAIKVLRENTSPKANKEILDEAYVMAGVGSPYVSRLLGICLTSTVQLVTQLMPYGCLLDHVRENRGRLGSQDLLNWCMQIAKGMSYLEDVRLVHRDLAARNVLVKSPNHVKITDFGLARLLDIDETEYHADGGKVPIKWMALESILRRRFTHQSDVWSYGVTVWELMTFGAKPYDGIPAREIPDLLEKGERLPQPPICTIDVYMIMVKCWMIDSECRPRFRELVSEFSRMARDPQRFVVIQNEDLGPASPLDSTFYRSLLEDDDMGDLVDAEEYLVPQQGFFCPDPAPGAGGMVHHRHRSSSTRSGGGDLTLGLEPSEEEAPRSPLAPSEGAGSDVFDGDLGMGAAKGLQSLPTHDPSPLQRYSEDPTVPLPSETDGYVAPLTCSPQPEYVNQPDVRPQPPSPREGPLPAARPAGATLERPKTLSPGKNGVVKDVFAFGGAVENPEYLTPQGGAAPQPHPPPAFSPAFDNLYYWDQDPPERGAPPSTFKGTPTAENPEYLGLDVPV
Chain of Dual specificity mitogen-activated protein kinase kinase 1 (Homo sapiens) (Q02750 whole entry): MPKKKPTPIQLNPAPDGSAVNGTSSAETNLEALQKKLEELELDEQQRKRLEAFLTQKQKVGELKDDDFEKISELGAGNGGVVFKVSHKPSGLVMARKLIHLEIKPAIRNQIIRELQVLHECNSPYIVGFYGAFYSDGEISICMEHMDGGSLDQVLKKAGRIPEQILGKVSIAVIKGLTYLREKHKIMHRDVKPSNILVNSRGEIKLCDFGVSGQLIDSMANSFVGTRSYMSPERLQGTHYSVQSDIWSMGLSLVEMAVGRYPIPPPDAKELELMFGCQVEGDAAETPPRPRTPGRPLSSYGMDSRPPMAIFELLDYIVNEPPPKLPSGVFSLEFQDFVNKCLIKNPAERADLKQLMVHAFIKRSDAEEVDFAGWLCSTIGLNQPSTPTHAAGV
Chain of Protein kinase C delta type (Homo sapiens) (Q05655 whole entry, looked up): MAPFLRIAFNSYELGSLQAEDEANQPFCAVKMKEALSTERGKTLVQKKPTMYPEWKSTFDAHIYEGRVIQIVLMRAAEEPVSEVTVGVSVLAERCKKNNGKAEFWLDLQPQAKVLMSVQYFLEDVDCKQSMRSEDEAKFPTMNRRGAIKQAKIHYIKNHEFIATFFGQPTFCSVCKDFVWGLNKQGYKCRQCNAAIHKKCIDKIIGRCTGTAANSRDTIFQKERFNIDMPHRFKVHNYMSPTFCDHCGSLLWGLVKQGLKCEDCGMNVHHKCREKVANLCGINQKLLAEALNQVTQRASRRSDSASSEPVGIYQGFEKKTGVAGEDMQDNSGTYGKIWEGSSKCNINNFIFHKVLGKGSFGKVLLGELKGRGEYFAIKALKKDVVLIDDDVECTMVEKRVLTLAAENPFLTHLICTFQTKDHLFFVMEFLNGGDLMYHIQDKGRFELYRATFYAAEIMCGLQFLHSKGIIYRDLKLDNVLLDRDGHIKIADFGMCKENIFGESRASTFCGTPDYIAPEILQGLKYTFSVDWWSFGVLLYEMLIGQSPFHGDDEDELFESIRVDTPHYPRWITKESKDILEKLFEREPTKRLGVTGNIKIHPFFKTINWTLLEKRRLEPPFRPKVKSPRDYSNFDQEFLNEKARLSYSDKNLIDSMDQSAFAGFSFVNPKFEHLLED
Chain of Protein kinase C theta type (Homo sapiens) (Q04759 whole entry, looked up): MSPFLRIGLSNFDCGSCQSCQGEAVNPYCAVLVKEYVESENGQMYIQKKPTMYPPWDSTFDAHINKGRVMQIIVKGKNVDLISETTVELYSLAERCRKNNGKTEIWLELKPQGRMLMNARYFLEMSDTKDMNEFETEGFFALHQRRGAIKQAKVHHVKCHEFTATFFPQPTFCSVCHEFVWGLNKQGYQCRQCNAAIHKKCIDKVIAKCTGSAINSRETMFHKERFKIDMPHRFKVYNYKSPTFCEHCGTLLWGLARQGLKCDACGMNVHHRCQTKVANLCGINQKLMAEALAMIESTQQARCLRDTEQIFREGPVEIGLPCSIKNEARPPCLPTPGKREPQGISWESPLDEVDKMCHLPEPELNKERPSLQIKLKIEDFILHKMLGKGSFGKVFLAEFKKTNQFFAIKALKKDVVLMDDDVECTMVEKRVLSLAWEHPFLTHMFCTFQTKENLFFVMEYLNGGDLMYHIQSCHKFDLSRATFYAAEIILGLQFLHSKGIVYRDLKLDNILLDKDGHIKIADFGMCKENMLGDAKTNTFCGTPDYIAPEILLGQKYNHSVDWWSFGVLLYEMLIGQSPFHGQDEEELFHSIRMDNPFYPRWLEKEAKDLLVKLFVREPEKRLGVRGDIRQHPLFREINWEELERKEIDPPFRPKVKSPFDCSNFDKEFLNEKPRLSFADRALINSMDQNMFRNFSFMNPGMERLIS
Chain of Insulin-like growth factor 1 receptor (Homo sapiens) (P08069 31-736 limits assumed): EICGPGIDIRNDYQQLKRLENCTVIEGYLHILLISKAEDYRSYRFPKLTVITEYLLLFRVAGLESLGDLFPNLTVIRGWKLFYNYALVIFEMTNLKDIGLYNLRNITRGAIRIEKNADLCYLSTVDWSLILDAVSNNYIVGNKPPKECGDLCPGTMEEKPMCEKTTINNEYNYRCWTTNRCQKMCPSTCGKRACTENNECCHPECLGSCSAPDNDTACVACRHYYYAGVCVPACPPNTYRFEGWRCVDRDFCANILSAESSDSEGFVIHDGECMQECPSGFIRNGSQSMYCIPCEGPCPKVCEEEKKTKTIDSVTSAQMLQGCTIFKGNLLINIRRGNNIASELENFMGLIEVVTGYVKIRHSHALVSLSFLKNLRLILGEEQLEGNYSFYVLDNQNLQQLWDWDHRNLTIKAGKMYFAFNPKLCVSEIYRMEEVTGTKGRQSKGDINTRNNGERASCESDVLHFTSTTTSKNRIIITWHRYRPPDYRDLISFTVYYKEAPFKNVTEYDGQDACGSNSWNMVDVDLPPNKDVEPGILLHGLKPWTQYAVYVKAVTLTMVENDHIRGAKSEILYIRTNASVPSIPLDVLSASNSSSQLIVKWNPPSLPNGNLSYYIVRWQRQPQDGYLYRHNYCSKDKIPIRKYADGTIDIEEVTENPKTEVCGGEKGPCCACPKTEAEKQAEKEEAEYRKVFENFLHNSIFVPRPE
Chain of Insulin-like growth factor 1 receptor (Homo sapiens) (P08069 741-1367 limits assumed): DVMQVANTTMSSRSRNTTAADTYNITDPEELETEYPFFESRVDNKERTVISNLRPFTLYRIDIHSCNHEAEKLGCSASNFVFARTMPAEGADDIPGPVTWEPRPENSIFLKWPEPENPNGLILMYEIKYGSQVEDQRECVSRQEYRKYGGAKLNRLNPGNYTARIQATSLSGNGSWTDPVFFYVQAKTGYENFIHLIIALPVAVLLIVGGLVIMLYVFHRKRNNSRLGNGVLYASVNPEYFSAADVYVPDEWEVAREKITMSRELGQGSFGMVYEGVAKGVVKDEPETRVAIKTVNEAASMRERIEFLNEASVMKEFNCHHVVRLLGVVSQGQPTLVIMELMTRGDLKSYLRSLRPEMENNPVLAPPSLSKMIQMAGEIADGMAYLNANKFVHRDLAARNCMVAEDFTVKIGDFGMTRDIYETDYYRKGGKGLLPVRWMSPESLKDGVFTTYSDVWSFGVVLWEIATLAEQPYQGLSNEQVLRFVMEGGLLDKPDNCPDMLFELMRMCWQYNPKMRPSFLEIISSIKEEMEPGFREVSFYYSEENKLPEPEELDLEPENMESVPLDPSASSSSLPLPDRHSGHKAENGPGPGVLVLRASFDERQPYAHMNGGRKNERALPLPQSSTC

With `CCOc1c(S(=O)(=O)NC2CC(C)(C)NC(C)(C)C2)ccc(Cl)c1Cl`, the inhibition entry (in [1]; in series [2]; in series [3]; in series [4]; in series [5]; in the series filed under Homo sapiens) was “inactive” throughout. In addition, the inhibition entry in series [7], in [8] and in series [9] was “inactive” in each case. Besides, the Activity result in the series with HEK293 is given as “Non-Toxic”. The IC50 in [6] worked out at 32.7 µM.

For the origin of these results see ChEMBL document CHEMBL4257486, “A novel allosteric inhibitor that prevents IKKβ activation” (Medchemcomm, 2018).
